Measurements from ChEMBL document CHEMBL1144067, “Cancer chemopreventive agents (antitumor-promoters) from Ajuga decumbens” (J Nat Prod, 1999).

Tests used:
[1] = Cytotoxicity against human Raji cells assessed as cell viability at 500 molar ratio after 48 hrs; assay type: cell-based; conditions: read-out: Activity
In short: (§1)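 Raji cells (EBV genome-carrying, Burkitt's lymphoma-derived) grown in RPMI-1640 and incubated 48 h at 37 °C with 4 mmol n-butyric acid, 32 pmol TPA (20 ng/mL) and test agent at 10–1000 mol ratio/TPA (0.32–32 nmol). Viability given as percentage of Raji cells; n = 3, ±S.D.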

[2] = test system: Raji; assay: Inhibition of 12-O-tetradecanoylphorbol-13-acetate induced EBV-early antigen activation in human Raji cells at 100 molar ratio relative to control; assay type: cell-based; conditions: human gammaherpesvirus 4
In short: (§2)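 Raji cells in RPMI-1640 treated 48 h at 37 °C with n-butyric acid (4 mmol), TPA (32 pmol = 20 ng/mL) and test agent at 10, 100, 500 or 1000 mol ratio/TPA (0.32–32 nmol). EA-positive cells in smears detected by indirect immunofluorescence; induction expressed relative to TPA positive control (100%), n = 3, ±S.D.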

[3] = Cytotoxicity against human Raji cells assessed as cell viability at 100 molar ratio after 48 hrs; assay type: cell-based; conditions: read-out: Activity; in short: as §1
[4] = test system: Raji; assay: Inhibition of 12-O-tetradecanoylphorbol-13-acetate induced EBV-early antigen activation in human Raji cells at 10 molar ratio relative to control; assay type: cell-based; conditions: human gammaherpesvirus 4; in short: as §2
[5] = test system: Raji; assay: Inhibition of 12-O-tetradecanoylphorbol-13-acetate induced EBV-early antigen activation in human Raji cells at 1000 molar ratio relative to control; assay type: cell-based; conditions: human gammaherpesvirus 4; in short: as §2
[6] = test system: Raji; assay: Inhibition of 12-O-tetradecanoylphorbol-13-acetate induced EBV-early antigen activation in human Raji cells at 500 molar ratio relative to control; assay type: cell-based; conditions: human gammaherpesvirus 4; in short: as §2
[7] = Cytotoxicity against human Raji cells assessed as cell viability at 10 molar ratio after 48 hrs; assay type: cell-based; conditions: read-out: Activity; in short: as §1
[8] = Cytotoxicity against human Raji cells assessed as cell viability at 1000 molar ratio after 48 hrs; assay type: cell-based; conditions: read-out: Activity; in short: as §1
[9] = test system: Mus musculus; assay: Inhibition of DMBA-induced/TPA-promoted carcinogenesis in mouse assessed as number of skin papillomas per mouse at 85 nmol administered twice weekly after 1 week of initiation for 10 weeks; assay type: functional
In short: (§3)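 Female SPF ICR mice, 6 weeks old, 15 per group, backs shaved; single topical DMBA initiation (100 μg, 390 nmol) in 0.1 mL acetone. From 1 week after, promotion with TPA 1.7 nmol twice weekly, plus 85 nmol test agent. Papilloma incidence and number per mouse monitored weekly for 20 weeks.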

[10] = test system: Mus musculus; assay: Inhibition of DMBA-induced/TPA-promoted carcinogenesis in mouse assessed as number of skin papillomas per mouse at 85 nmol administered twice weekly after 1 week of initiation for 20 weeks; assay type: functional; in short: as §3
[11] = test system: Mus musculus; assay: Inhibition of DMBA-induced/TPA-promoted carcinogenesis in mouse assessed as number of mouse bearing papillomas at 85 nmol administered twice weekly after 1 week of initiation for 8 weeks; assay type: functional; design: scale not given: the % may be the effect or the level left; in short: as §3
[12] = test system: Mus musculus; assay: Inhibition of DMBA-induced/TPA-promoted carcinogenesis in mouse assessed as number of mouse bearing papillomas at 85 nmol administered twice weekly after 1 week of initiation for 17 weeks; assay type: functional; design: scale not given: the % may be the effect or the level left; in short: as §3
[13] = test system: Mus musculus; assay: Inhibition of DMBA-induced/TPA-promoted carcinogenesis in mouse assessed as number of mouse bearing papillomas at 85 nmol administered twice weekly after 1 week of initiation for 10 weeks; assay type: functional; design: scale not given: the % may be the effect or the level left; in short: as §3

Compound	viability at 48 h, 500 molar ratio [1]	EBV-EA induction remaining (% of TPA control) [2]	viability at 48 h, 100 molar ratio [3]	EBV-EA activation relative to TPA control [4]	EBV-EA induction remaining (% of TPA control) [5]	EBV-EA induction remaining (% of TPA control) [6]	viability at 48 h, 10 molar ratio [7]	viability at 48 h, 1000 molar ratio [8]	Activity [9]	Activity [10]	Activity [11]	Activity [12]	Activity [13]
CC(C)(O)CC[C@@H](O)[C@@](C)(O)[C@H]1CC[C@@]2(O)C3=CC(=O)[C@@H]4C[C@@H](O)[C@@H](O)C[C@]4(C)[C@H]3CC[C@]12C	> 80%	90.1%	> 80%	100%	0%	73.7%	> 80%	70%					
C=C(CO)C(CC)C[C@@H](O)[C@@](C)(O)[C@H]1CC[C@@]2(O)C3=CC(=O)[C@@H]4C[C@@H](O)[C@@H](O)C[C@]4(C)[C@H]3CC[C@]12C (some centres not stated)	> 80%	72.6%	> 80%	95.8%	4.6%	49.1%	> 80%	70%					
C[C@@H]1C(=O)O[C@H](C)[C@H]1CC(=O)[C@](C)(O)[C@H]1CC[C@@]2(O)C3=CC(=O)[C@@H]4C[C@@H](O)[C@@H](O)C[C@]4(C)[C@H]3CC[C@]12C	> 80%	84.5%	> 80%	100%	20.9%	61.9%	> 80%	60%					
C/C=C(/C)C(=O)O[C@@H](C[C@@]1(C)[C@H](C)C[C@H](OC(C)=O)[C@]2(COC(C)=O)[C@@H]1[C@H](OC(=O)/C(C)=C\C)CC[C@]21CO1)C1=CC(=O)OC1	> 80%	71.5%	> 80%	100%	18.4%	47.2%	> 80%	70%					
CC1(C)[C@@H](O)CC[C@]2(C)[C@H]3C(=O)C=C4[C@@H]5C[C@@](C)(C(=O)O)CC[C@]5(C)CC[C@@]4(C)[C@]3(C)CC[C@@H]12 [ENOXOLONE]									4	9			
CC1(C)C[C@H](O)C[C@@]2(C)OC(=O)C=C12 [LOLIOLIDE]	> 80%	59.6%	> 80%	88%	5.1%	26.8%	> 80%	60%					
CCC1=C(C)C(=O)O[C@@H]([C@](C)(O)[C@H]2CC[C@@]3(O)C4=CC(=O)[C@@H]5C[C@@H](O)[C@@H](O)C[C@]5(C)[C@H]4CC[C@]23C)C1	> 80%	81%	> 80%	100%	17.5%	58.2%	> 80%	60%					
CC(=O)OC[C@@]12[C@@H](OC(C)=O)C[C@@H](C)[C@](C)(C[C@H](OC(C)=O)C3=CC(=O)OC3)[C@H]1[C@H](OC(C)=O)CC[C@]21CO1 [AJUGAPANTIN A]	> 80%	79.2%	> 80%	100%	10.6%	54.7%	> 80%	70%					
CC(C)(O)CC[C@@H](O)[C@@](C)(O)[C@H]1CC[C@@]2(O)C3=CC(=O)[C@]4(O)C[C@@H](O)[C@@H](O)C[C@]4(C)[C@H]3CC[C@]12C		65.9%		100%	0%	23.4%							
COc1cc(C(=O)O)ccc1O [VANILLIC ACID]	> 80%	73.9%	> 80%	90.2%	0%	46.2%	> 80%	60%					
C[C@@H]1C(=O)O[C@H](C)[C@H]1C[C@@H](O)[C@](C)(O)[C@H]1CC[C@@]2(O)C3=CC(=O)[C@@H]4C[C@@H](O)[C@@H](O)C[C@]4(C)[C@H]3CC[C@]12C [CYASTERONE]	> 80%	75.2%	> 80%	94.6%	0%	36.2%	> 80%	70%	2.5	7	43%	80%	60%
C=C(C)C(C[C@@H](O)[C@@](C)(O)[C@H]1CC[C@@]2(O)C3=CC(=O)[C@@H]4C[C@@H](O)[C@@H](O)C[C@]4(C)[C@H]3CC[C@]12C)C(C)O (some centres not stated) [DECUMBESTERONE]	> 80%	66%	> 80%	100%	0%	24.7%	> 80%	70%					
C[C@@H]1C(=O)O[C@H](C)[C@H]1C[C@@H](O)[C@](C)(O)[C@H]1CC[C@@]2(O)C3=CC(=O)[C@]4(O)C[C@@H](O)[C@@H](O)C[C@]4(C)[C@H]3CC[C@]12C	> 80%	80.2%	> 80%	100%	0%	51.9%	> 80%	70%					
O=c1cc(-c2ccc(O)cc2)oc2cc(O)cc(O)c12 [APIGENIN]	> 80%	83.7%	> 80%	100%	31.5%	65.9%	> 80%	50%					
CC(C)(O)CC[C@@H](O)[C@](C)(O)[C@H]1CC[C@@]2(O)C3=CC(=O)[C@]4(O)C[C@@H](O)[C@@H](O)C[C@]4(C)[C@H]3CC[C@]12C [POLYPODINE B]	> 80%		> 80%				> 80%	70%					
C/C=C(/C)C(=O)O[C@@H]1CC[C@]2(CO2)[C@]2(COC(C)=O)[C@@H](OC(C)=O)C[C@@H](C)[C@](C)(C[C@H](OC(C)=O)C3=CC(=O)OC3)[C@@H]12	> 80%	73.5%	> 80%	100%	0%	42.6%	> 80%	60%					
C/C=C(/C)C(=O)O[C@@H]1CC[C@]2(CO2)[C@]2(COC(C)=O)[C@@H](OC(C)=O)C[C@@H](C)[C@](C)(C[C@H](O)C3=CC(=O)OC3)[C@@H]12	> 80%	76.3%	> 80%	100%	0%	55.8%	> 80%	50%					
